Experimental data published in ChEMBL document CHEMBL3856239, “Synthesis and Antiobesity Properties of 6-(4-Chlorophenyl)-3-(4-((3,3-difluoro-1-hydroxycyclobutyl)methoxy)-3-methoxyphenyl)thieno[3,2-d]pyrimidin-4(3H)-one (BMS-814580): A Highly Efficacious Melanin Concentrating Hormone Receptor 1 (MCHR1) Inhibitor” (J Med Chem, 2016).
Values after ≈ are worked out from the molar mass of the structure shown.

Tests used:
[1] = Solubility of the compound in phosphate buffer at pH 6.4; assay type: physicochemical
Outline: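 Solubility of parent compounds and prodrugs measured in 50 mM phosphate buffer, pH 6.4.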

Rattus norvegicus [2] = assay: Antiobesity activity in DIO Sprague-Dawley rat model assessed as reduction in body weight at 0.03 mg/kg, po qd for 28 days relative to vehicle control; assay type: functional; design: scale not given: the % may be the effect or the level left
Outline: (§1)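 Obese male SD rats on diet-induced obesity, 8/group, dosed orally once daily for 28 days with phosphate prodrug (0.03–3 mg/kg parent) in 14% propylene glycol/1% Tween/85% water; rimonabant 10 mg/kg control; pair-fed groups matched to 1 and 3 mg/kg intake; body weight and food measured daily, % change versus vehicle.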

Rattus norvegicus [3] = assay: Antiobesity activity in DIO Sprague-Dawley rat model assessed as reduction in body weight at 0.1 mg/kg, po qd for 28 days relative to vehicle control; assay type: functional; design: scale not given: the % may be the effect or the level left; outline: as §1
Rattus norvegicus [4] = assay: Antiobesity activity in DIO Sprague-Dawley rat model assessed as reduction in body weight at 0.3 mg/kg, po qd for 28 days relative to vehicle control; assay type: functional; design: scale not given: the % may be the effect or the level left; outline: as §1
Rattus norvegicus [5] = assay: Antiobesity activity in DIO Sprague-Dawley rat model assessed as reduction in body weight at 1 mg/kg, po qd for 28 days relative to vehicle control; assay type: functional; design: scale not given: the % may be the effect or the level left; outline: as §1
Rattus norvegicus [6] = assay: Antiobesity activity in DIO Sprague-Dawley rat model assessed as reduction in body weight at 3 mg/kg, po qd for 28 days relative to vehicle control; assay type: functional; design: scale not given: the % may be the effect or the level left; outline: as §1
[7] = Cmax in dog at 10 mg/kg, po; assay type: ADME, organism-based, Canis lupus familiaris; design: dose 10 mg/kg, route oral; conditions: in vivo
Outline: (§2)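 Rats, dogs and cynomolgus monkeys, n = 3: parent 1 mg/kg i.v. in PEG400:DMAC:water (70:5:25), or phosphate prodrug 10 mg/kg oral in Methocel:Tween80:water (0.5:0.1:99.4); plasma parent compound, Cmax, Tmax, AUC0-∞, half-life, clearance, Vss and bioavailability derived.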

Rattus norvegicus [8] = assay: Antiobesity activity in DIO Sprague-Dawley rat model assessed as reduction in caloric intake at 0.03 mg/kg, po qd for 28 days relative to vehicle control; assay type: functional; design: scale not given: the % may be the effect or the level left; outline: as §1
Rattus norvegicus [9] = assay: Antiobesity activity in DIO Sprague-Dawley rat model assessed as reduction in caloric intake at 0.1 mg/kg, po qd for 28 days relative to vehicle control; assay type: functional; design: scale not given: the % may be the effect or the level left; outline: as §1
Rattus norvegicus [10] = assay: Antiobesity activity in DIO Sprague-Dawley rat model assessed as reduction in caloric intake at 0.3 mg/kg, po qd for 28 days relative to vehicle control; assay type: functional; design: scale not given: the % may be the effect or the level left; outline: as §1
Rattus norvegicus [11] = assay: Antiobesity activity in DIO Sprague-Dawley rat model assessed as reduction in caloric intake at 1 mg/kg, po qd for 28 days relative to vehicle control; assay type: functional; design: scale not given: the % may be the effect or the level left; outline: as §1
Rattus norvegicus [12] = assay: Antiobesity activity in DIO Sprague-Dawley rat model assessed as reduction in caloric intake at 3 mg/kg, po qd for 28 days relative to vehicle control; assay type: functional; design: scale not given: the % may be the effect or the level left; outline: as §1
[13] = Plasma concentration in DIO Sprague-Dawley rat assessed as parent compound level at 0.3 mg/kg, po for 28 days measured after 2 hrs; assay type: ADME, organism-based
Outline: (§3)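 Obese male DIO SD rats, 8/group, dosed orally once daily for 28 days with phosphate prodrug at 0.03–3 mg/kg. Vehicle 14% propylene glycol/1% Tween/85% water. Body weight and food intake recorded daily. Parent plasma levels at 2 and 24 h; prodrug detection limit <2 nM. Histopathology for biliary toxicity at study end.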

[14] = Plasma concentration in DIO Sprague-Dawley rat assessed as parent compound level at 3 mg/kg, po for 28 days measured after 2 hrs; assay type: ADME, organism-based; outline: as §3
[15] = Plasma concentration in DIO Sprague-Dawley rat assessed as parent compound level at 0.3 mg/kg, po for 28 days measured after 24 hrs; assay type: ADME, organism-based; outline: as §3
Rattus norvegicus [16] = assay: Toxicity in DIO Sprague-Dawley rat assessed as biliary lesion at 0.03 to 3 mg/kg, po administered once daily for 28 days by histophalogy analysis; assay type: organism-based; conditions: in vivo, 672 h; outline: as §3
Rattus norvegicus [17] = assay: Antiobesity activity in once daily orally dosed DIO Sprague-Dawley rat model assessed as reduction in caloric measured after 28 days relative to vehicle control; assay type: functional, organism-based; outline: as §1
[18] = target: Melanin-concentrating hormone receptor 1 (Homo sapiens, UniProt Q99705); assay: Binding affinity to MCHR1 (unknown origin)
Melanin-concentrating hormone receptor 1, sequence (Q99705 whole entry): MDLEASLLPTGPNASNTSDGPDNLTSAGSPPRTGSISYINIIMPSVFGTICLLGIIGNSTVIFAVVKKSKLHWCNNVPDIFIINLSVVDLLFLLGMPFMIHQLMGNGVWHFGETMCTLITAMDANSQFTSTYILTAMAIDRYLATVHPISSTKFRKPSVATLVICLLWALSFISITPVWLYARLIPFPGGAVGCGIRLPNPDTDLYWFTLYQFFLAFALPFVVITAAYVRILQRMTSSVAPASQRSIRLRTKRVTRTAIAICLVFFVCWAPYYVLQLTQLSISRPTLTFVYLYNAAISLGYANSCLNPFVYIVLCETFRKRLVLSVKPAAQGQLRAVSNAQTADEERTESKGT

[19] = Protein binding in DIO rat plasma assessed as unbound fraction; assay type: ADME, cell-free
Outline: (§4)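 Plasma protein binding reported as % free drug in rat, DIO rat, dog, cynomolgus monkey, rabbit and human plasma.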

[20] = Protein binding in dog plasma assessed as unbound fraction; assay type: ADME, cell-free, Canis lupus familiaris; outline: as §4
[21] = Protein binding in cynomolgus monkey plasma assessed as unbound fraction; assay type: ADME, cell-free, Macaca fascicularis; outline: as §4
[22] = Protein binding in rabbit plasma assessed as unbound fraction; assay type: ADME, cell-free, Oryctolagus cuniculus; outline: as §4
[23] = Cmax in rat at 10 mg/kg, po; assay type: ADME, organism-based; design: dose 10 mg/kg, route oral; conditions: in vivo; outline: as §2
[24] = Cmax in cynomolgus monkey at 10 mg/kg, po; assay type: ADME, organism-based, Macaca fascicularis; design: dose 10 mg/kg, route oral; conditions: in vivo; outline: as §2
[25] = Tmax in rat at 10 mg/kg, po; assay type: ADME, organism-based; conditions: in vivo
Outline: (§5)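 Full PK in rat, dog and cynomolgus monkey. Oral arm: phosphate prodrug at 10 mg/kg parent-equivalent in Methocel:Tween80:water (0.5:0.1:99.4). Intravenous arm: parent at 1 mg/kg in PEG400:DMAC:water (70:5:25). n = 3 per species; individual Tmax values reported for dog and monkey.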

[26] = Tmax in dog at 10 mg/kg, po; assay type: ADME, organism-based, Canis lupus familiaris; conditions: in vivo; outline: as §5
[27] = Tmax in cynomolgus monkey at 10 mg/kg, po; assay type: ADME, organism-based, Macaca fascicularis; conditions: in vivo; outline: as §5
[28] = AUC in rat at 10 mg/kg, po; assay type: ADME, organism-based; conditions: in vivo; outline: as §2
[29] = AUC in dog at 10 mg/kg, po; assay type: ADME, organism-based, Canis lupus familiaris; conditions: in vivo; outline: as §2
[30] = AUC in cynomolgus monkey at 10 mg/kg, po; assay type: ADME, organism-based, Macaca fascicularis; conditions: in vivo; outline: as §2
[31] = Oral bioavailability in rat at 10 mg/kg; assay type: ADME, organism-based; conditions: in vivo; outline: as §5
[32] = Oral bioavailability in dog at 10 mg/kg; assay type: ADME, organism-based, Canis lupus familiaris; conditions: in vivo; outline: as §5
[33] = Oral bioavailability in cynomolgus monkey at 10 mg/kg; assay type: ADME, organism-based, Macaca fascicularis; conditions: in vivo; outline: as §5
Rattus norvegicus [34] = assay: Toxicity in rat assessed as hepatobiliary lesions up to 100 mg/kg administered for 30 days; assay type: organism-based; conditions: in vivo, 720 h
Outline: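 Rats dosed daily with the phosphate prodrug for 30 days at up to 100 mg/kg; hepatobiliary lesions examined.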

[35] = Plasma concentration in DIO Sprague-Dawley rat assessed as parent compound level at 3 mg/kg, po for 28 days measured after 24 hrs

solubility [1]: 4 µg/mL (≈ 6.84 µM)
Cmax [7]: 1200 nM
concentration at 2 h [13]: 2000 nM
concentration at 2 h [14]: 13500 nM
concentration at 24 h [15]: 1200 nM
Ki [18]: 2920 nM
Fu [19]: 0.1%
Fu [20]: 0.3%
Fu [21]: 0.4%
Fu [22]: 0.2%
Cmax [23]: 4000 nM
Cmax [24]: 1200 nM
Tmax [25]: 6.7 h
Tmax [26]: 9.3 h
Tmax [27]: 10.7 h
AUC [28]: 107 µM·h
AUC [29]: 15.3 µM·h
AUC [30]: 87 µM·h
bioavailability [31]: 54%
bioavailability [32]: 33%
bioavailability [33]: 46%
concentration at 24 h [35]: 14400 nM
Structure (SMILES): COc1cc(-n2cnc3cc(-c4ccc(Cl)cc4)sc3c2=O)ccc1OCC1(OP(=O)(O)O)CC(F)(F)C1
Activity (Rattus norvegicus [2]): 1.7%
Activity (Rattus norvegicus [3]): 3.2%
Activity (Rattus norvegicus [4]): 5%
Activity (Rattus norvegicus [5]): 6.6%
Activity (Rattus norvegicus [6]): 7.8%
Activity (Rattus norvegicus [8]): 6.5%
Activity (Rattus norvegicus [9]): 10.5%
Activity (Rattus norvegicus [10]): 12.8%
Activity (Rattus norvegicus [11]): 14.5%
Activity (Rattus norvegicus [12]): 14.7%
Activity (Rattus norvegicus [16]): Non-Toxic
inhibition (Rattus norvegicus [17]): Dose-dependent effect
Activity (Rattus norvegicus [34]): Non-Toxic
